≈ marks a conversion by molar mass, not a printed value.
How the values were obtained:
[1] = system: Staphylococcus aureus; assay: Antimicrobial activity against methicillin-resistant Staphylococcus aureus RCMB 2658 clinical isolate after 20 hrs by broth microdilution method; type: functional; conditions: RCMB 2658, 20 h
Summary of the method: (§1)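 CLSI broth microdilution in cation-adjusted Mueller Hinton broth. Compounds were serially diluted in triplicate and plates held at 37 °C for 20 h. MIC was taken by eye as the lowest concentration with no visible growth, and the average of the triplicate determinations is reported.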

[2] = system: Staphylococcus aureus; assay: Bactericidal activity against methicillin-resistant Staphylococcus aureus USA300 assessed as time required to reduce bacterial inoculum to zero colony forming units at 3 times MIC by time kill assay; type: functional
Summary of the method: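 Samples taken at 2, 4, 6, 8, 10, 12 and 24 h were serially diluted in PBS and plated on trypticase soy agar. Viable CFU/mL were counted after at least 16 h at 37 °C.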

[3] = system: HaCaT; assay: Cytotoxicity against human HaCaT cells assessed as cell viability up to 16 ug/ml after 2 hrs by MTS assay; type: cell-based
Summary of the method: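 HaCaT keratinocytes were grown in DMEM with 10% FBS at 37 °C, 5% CO₂. They were exposed in triplicate to 8–256 μg/mL for 2 h, then MTS was added. Background-corrected absorbance was expressed as % viability relative to a DMSO vehicle control.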

[4] = system: Staphylococcus aureus; assay: Bactericidal activity against methicillin-resistant Staphylococcus aureus USA200 NRS383 clinical isolate after 20 hrs by broth microdilution method; type: functional; conditions: USA200 NRS383, 20 h
[5] = system: Staphylococcus aureus; assay: Antimicrobial activity against vancomycin-resistant Staphylococcus aureus 10 clinical isolate after 20 hrs by broth microdilution method; type: functional; conditions: isolate 10, 20 h; summary of the method: as §1
[6] = system: Staphylococcus aureus; assay: Bactericidal activity against methicillin-sensitive Staphylococcus aureus NRS72 clinical isolate after 20 hrs by broth microdilution method; type: functional; conditions: NRS72, 20 h
[7] = system: Staphylococcus aureus; assay: Bactericidal activity against methicillin-resistant Staphylococcus aureus NRS119 clinical isolate after 20 hrs by broth microdilution method; type: functional; conditions: NRS119, 20 h
[8] = system: Staphylococcus aureus; assay: Bactericidal activity against methicillin-resistant Staphylococcus aureus USA300 NRS384 clinical isolate after 20 hrs by broth microdilution method; type: functional; conditions: USA300 NRS384, 20 h
[9] = system: Staphylococcus aureus; assay: Bactericidal activity against vancomycin-resistant Staphylococcus aureus 10 clinical isolate after 20 hrs by broth microdilution method; type: functional; conditions: isolate 10, 20 h
[10] = system: Enterococcus faecium; assay: Antimicrobial activity against vancomycin-resistant Enterococcus faecium ATCC 700221 after 20 hrs by broth microdilution method; type: functional; conditions: ATCC 700221, 20 h; summary of the method: as §1
[11] = system: Staphylococcus aureus; assay: Bactericidal activity against methicillin-resistant Staphylococcus aureus USA100 NRS382 clinical isolate after 20 hrs by broth microdilution method; type: functional; conditions: USA100 NRS382, 20 h
[12] = system: Enterococcus faecium; assay: Bactericidal activity against vancomycin-resistant Enterococcus faecium ATCC 700221 after 20 hrs by broth microdilution method; type: functional; conditions: ATCC 700221, 20 h
[13] = system: Staphylococcus aureus; assay: Bactericidal activity against methicillin-resistant Staphylococcus aureus USA400 NRS123 clinical isolate after 20 hrs by broth microdilution method; type: functional; conditions: USA400 NRS123, 20 h
[14] = Aqueous solubility of the compound in PBS after 2 hrs by turbidity assay; type: physicochemical
Summary of the method: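 Serial dilutions were made […] and diluted 100-fold into PBS. After 2 h, turbidity was read at 540 nm with pre-addition background subtracted. Turbidity was taken as absorbance > blank mean + 3 SD. Solubility limit is the highest concentration with no turbidity.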

Structure (SMILES): Cc1nc(-c2ccc(C3=CCC(C)C3)cc2)sc1-c1ccnc(N)n1 (centres undefined)
- MIC [1]: 3.8 µg/mL (≈ 10.9 µM)

Structure (SMILES): Cc1nc(-c2ccc(C3=CCCCCC3)cc2)sc1-c1ccnc(N)n1
- MIC [1]: 3.12 µg/mL (≈ 8.61 µM)

Structure (SMILES): CCCCc1ccc(-c2nc(C)c(/C(C)=N/NC(=N)N)s2)cc1
- MIC [1]: 4.8 µg/mL (≈ 14.6 µM)
- Time [2]: 6 h
- Activity [3]: Non-toxic

Structure (SMILES): CN[C@@H](CC(C)C)C(=O)N[C@H]1C(=O)N[C@@H](CC(N)=O)C(=O)N[C@H]2C(=O)N[C@H]3C(=O)N[C@H](C(=O)N[C@@H](C(=O)O)c4cc(O)cc(O)c4-c4cc3ccc4O)[C@H](O)c3ccc(c(Cl)c3)Oc3cc2cc(c3O[C@H]2O[C@@H](CO)[C@H](O)[C@@H](O)[C@@H]2O[C@@H]2C[C@@](C)(N)[C@@H](O)[C@@H](C)O2)Oc2ccc(cc2Cl)[C@H]1O
- MBC [4]: 1 µg/mL (≈ 0.69 µM)
- Time [2]: 24 h
- MIC [5]: > 64 µg/mL
- MBC [6]: 2 µg/mL (≈ 1.38 µM)
- MBC [7]: 1 µg/mL (≈ 0.69 µM)
- MBC [8]: 1 µg/mL (≈ 0.69 µM)
- MBC [9]: > 64 µg/mL
- MIC [10]: > 64 µg/mL
- MBC [11]: 1 µg/mL (≈ 0.69 µM)
- MBC [12]: > 64 µg/mL
- MBC [13]: 1 µg/mL (≈ 0.69 µM)

Structure (SMILES): CCCCc1ccc(-c2nc(C)c(-c3ccnc(-n4cccn4)n3)s2)cc1
- MIC [1]: > 25 µg/mL

Structure (SMILES): CCCCc1ccc(-c2nc(C)c(-c3ccnc(N=C(N(C)C)N(C)C)n3)s2)cc1
- MIC [1]: > 25 µg/mL

Structure (SMILES): CCCCc1ccc(-c2nc(C)c(-c3ccnc(NC)n3)s2)cc1
- MIC [1]: > 25 µg/mL

Structure (SMILES): CCCCc1ccc(-c2nc(C)c(C(=O)/C=C/N(C)C)s2)cc1
- MIC [1]: > 25 µg/mL

Structure (SMILES): Cc1nc(-c2ccc(C=C3CCCCC3)cc2)sc1-c1ccnc(N)n1
- MIC [1]: 1.56 µg/mL (≈ 4.3 µM)

Structure (SMILES): Cc1nc(-c2ccc(I)cc2)sc1-c1ccnc(N)n1
- MIC [1]: > 25 µg/mL

Structure (SMILES): CCCCc1ccc(-c2nc(C)c(-c3ccnc(N4CCCC4)n3)s2)cc1
- MIC [1]: > 25 µg/mL

Structure (SMILES): Cc1nc(-c2ccc(/C=C/C3CCCCC3)cc2)sc1-c1ccnc(N)n1
- MIC [1]: 3.12 µg/mL (≈ 8.29 µM)

Structure (SMILES): Cc1nc(-c2ccc(-c3ccsc3)cc2)sc1-c1ccnc(N)n1
- MIC [1]: 6.25 µg/mL (≈ 17.8 µM)
- solubility kinetic at 2 h [14]: 8.5 µM (≈ 2.98 µg/mL)

Structure (SMILES): Cc1nc(-c2ccc(/C=C/C3CCCC3)cc2)sc1-c1ccnc(N)n1
- MIC [1]: 3.12 µg/mL (≈ 8.61 µM)

Structure (SMILES): Cc1nc(-c2ccc(-c3ccoc3)cc2)sc1-c1ccnc(N)n1
- MIC [1]: 7.8 µg/mL (≈ 23.3 µM)
- solubility kinetic at 2 h [14]: 13 µM (≈ 4.35 µg/mL)

Source: ChEMBL document CHEMBL3826892, “Second-Generation Phenylthiazole Antibiotics with Enhanced Pharmacokinetic Properties” (J Med Chem, 2016)
